Data from article PMC4899269 (Structure (London, England : 1993), 2016).
Where no end group is shown, it is not given here.

How the values were obtained:
JAK1 FERM–SH2 = experiment: Co-purification and size exclusion chromatography of JAK1/receptor complexes; type: binding, human; details: large scale co-expression, Ni-IMAC, TEV cleavage, SDS-PAGE
Procedure, shortened: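 His-JAK1 FERM–SH2 (G35–K559) co-expressed in insect cells with one of two GST-tagged partners, co-infected at 1:1 viral ratio: GST-IFNLR1 (K250–T299), or a chimera of IFNLR residues K250–R260 fused to IL-10RA K264–K303. Lysates purified by Ni-IMAC then SEC. Complex fractions TEV-cleaved and put through a second SEC round.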

JAK1 FERM–SH2 I240L = JAK1 FERM–SH2 I240L (human, UniProt P23458 35-559, Ile240 to leucine); experiment: BLI
JAK1 FERM–SH2 I240F = JAK1 FERM–SH2 I240F (human, UniProt P23458 35-559, Ile240 to phenylalanine); experiment: BLI
[1] = target: human JAK1 FERM–SH2 (as used in BioLayer Interferometry) (human, UniProt P23458 35-559); experiment: BLI
[2] = target: human JAK1 FERM–SH2 (residues 35–559), His tag released with TEV (human, UniProt P23458 35-559); experiment: SEC-MALS
human JAK1 FERM–SH2 (residues 35–559), His tag released with TEV, sequence (P23458 35-559): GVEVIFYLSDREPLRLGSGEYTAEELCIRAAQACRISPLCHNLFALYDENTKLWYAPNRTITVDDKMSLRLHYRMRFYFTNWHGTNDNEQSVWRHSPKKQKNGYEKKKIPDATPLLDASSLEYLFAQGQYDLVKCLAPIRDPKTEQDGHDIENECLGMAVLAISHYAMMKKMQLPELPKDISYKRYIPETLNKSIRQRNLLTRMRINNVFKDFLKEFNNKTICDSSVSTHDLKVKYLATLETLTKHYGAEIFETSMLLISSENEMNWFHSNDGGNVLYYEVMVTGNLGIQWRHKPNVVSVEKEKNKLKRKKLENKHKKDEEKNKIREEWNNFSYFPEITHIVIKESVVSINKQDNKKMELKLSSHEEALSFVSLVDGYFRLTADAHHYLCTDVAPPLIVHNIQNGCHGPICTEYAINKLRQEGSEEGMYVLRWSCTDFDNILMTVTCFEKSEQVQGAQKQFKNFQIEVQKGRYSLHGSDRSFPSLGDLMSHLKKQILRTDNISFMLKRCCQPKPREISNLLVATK

human JAK1 FERM–SH2 (as used in BioLayer Interferometry), sequence (P23458 35-559): as above
JAK1 FERM–SH2 I240F, sequence (P23458 35-559 I240F): as the sequence (P23458 35-559) above, with I206F counted along it
JAK1 FERM–SH2 I240L, sequence (P23458 35-559 I240L): as the sequence (P23458 35-559) above, with I206L counted along it

With “box2 fragment of IFNLR1: GST-tagged fragment of IFNLR1 containing box2 sequences (residues 270–299) ({GST}-SGHTHPVATFQPSRPESVNDLFLCPQKELT)” the “complex formation with JAK1 on purification / SEC (in words)” value (JAK1 FERM–SH2) was “did not co-purify with JAK1”.

“peptide containing IFNLR1 box1 and box2: GST-tagged IFNLR1 box1/box2 fragment (residues 250–299), co-expressed with JAK1 ({GST}-KTLMGNPWFQRAKMPRALDFSGHTHPVATFQPSRPESVNDLFLCPQKELT)” was tested, and the “complex formation with JAK1 on purification / SEC (in words)” value (JAK1 FERM–SH2) was “form a stable complex with JAK1”.

With “IL10RA: GST-tagged human receptor cytoplasmic fragment with putative box1 and box2 motifs ({GST}-QLYVRRRKKLPSVLLFKKPSPFIFISQRPSPETQDTIHPLDEEAFLK)” the “complex formation with JAK1 on purification / SEC (in words)” value (JAK1 FERM–SH2) was “formed a stable complex with JAK1”.

In the case of KTLMGNPWFQRAKMPRALDFS (peptide, UniProt Q8IU57 250-270, looked up, also: biotin, position not given here) [biotinylated IFNLR1 box1 peptide (residues 250–270)], the binding result (JAK1 FERM–SH2 I240L) is reported as “binds”, the binding result (JAK1 FERM–SH2 I240F) is reported as “binds” and the koff [1] is reported as 0.089 s⁻¹. It also gave a kon [1] of 72500 M⁻¹ s⁻¹.

KTLMGNPWFQRAKMPRALDFSGHTHPVATFQPSRPESVNDLFLCPQKELT (peptide, UniProt Q8IU57 250-299, looked up, also: biotin, position not given here) [biotinylated IFNLR1 box1/box2 peptide (residues 250–299)] gave a koff [1] of 0.00355 s⁻¹ and a kon [1] of 50400 M⁻¹ s⁻¹.

With KTLMGNPWFQRAKMPRALDFSGHTHPVATFQPSRPESVND (peptide, UniProt Q8IU57 250-289, looked up, also: biotin, position not given here) [biotinylated IFNLR1 box1Δbox2 peptide (residues 250–289)] the koff [1] was 0.0544 s⁻¹ and the kon [1] was 34600 M⁻¹ s⁻¹.

With KTLMGNPWFQRAKMPRALDFSGHTHPVATFQPSRPESVNDLFLCPQKELT (peptide, UniProt Q8IU57 250-299, looked up) [IFNLR1 box1/box2 peptide (residues 250–299), GST released with TEV] the “stoichiometry N” value [2] was 1.
